This is an account of results in ChEMBL document CHEMBL1811853, “Design and evaluation of 3-aminopyrazolopyridinone kinase inhibitors inspired by the natural product indirubin” (Bioorg Med Chem, 2011).

A word on the inhibition: it is how much of the control response was suppressed. The GI50 is the concentration that inhibits growth by half. One may read the IC50 as the concentration that gives 50% inhibition. For orientation: solubility means the concentration that dissolves in the medium under given conditions. Lower therefore signals little dissolved substance.

Converted amounts (≈) assume the structure as drawn.

Data set [1] addresses T1, Protein kinase C zeta type (Homo sapiens) (UniProt Q05513).
T1 sequence (whole entry): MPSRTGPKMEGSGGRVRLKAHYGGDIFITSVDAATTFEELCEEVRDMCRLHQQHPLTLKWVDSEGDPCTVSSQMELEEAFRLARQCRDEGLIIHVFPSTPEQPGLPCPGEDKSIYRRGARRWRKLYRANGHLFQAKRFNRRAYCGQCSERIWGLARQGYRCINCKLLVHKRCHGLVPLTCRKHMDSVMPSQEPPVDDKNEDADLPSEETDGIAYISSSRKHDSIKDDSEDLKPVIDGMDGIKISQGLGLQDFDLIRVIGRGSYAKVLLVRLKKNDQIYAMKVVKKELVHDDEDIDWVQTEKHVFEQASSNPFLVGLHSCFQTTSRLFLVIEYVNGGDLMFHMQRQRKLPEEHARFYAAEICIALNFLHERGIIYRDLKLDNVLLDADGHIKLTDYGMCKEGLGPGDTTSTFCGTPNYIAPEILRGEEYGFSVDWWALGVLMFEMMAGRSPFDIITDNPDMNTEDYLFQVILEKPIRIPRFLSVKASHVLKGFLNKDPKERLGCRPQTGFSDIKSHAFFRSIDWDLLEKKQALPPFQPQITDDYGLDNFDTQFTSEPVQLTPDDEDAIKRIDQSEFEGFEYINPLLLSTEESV
Nature of the data set: Inhibition of PKCz at 30 uM by microfluidic mobility shift assay. The method in brief:
(§1)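 Single-concentration screen, singlicate, 30 uM final (diluted from 1 mM DMSO solutions), fluorescently tagged peptide substrate appropriate to each kinase, ATP at apparent Km for each protein. Phosphorylated and unphosphorylated peptides separated electrophoretically; conversion is the phosphorylated peak area over the sum of both peaks. No-inhibitor and no-ATP controls; H89 reference on each plate.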

In data set [2] the target is T2, Serine/threonine-protein kinase Chk2 (Homo sapiens, UniProt O96017). The experiment in a line: Inhibition of CHK2 at 30 uM by microfluidic mobility shift assay. In outline:
as §1

Data set [3] deals with Ribosomal protein S6 kinase alpha-5 (Homo sapiens) (UniProt O75582). The experiment in a line: Inhibition of MSK1 at 30 uM by microfluidic mobility shift assay. In outline:
as §1

Another data set has as its system MCF7. Nature of the data set: Growth inhibition of human MCF7 cells. Type of data set: functional.
Data set [4] addresses T3, MAP kinase-activated protein kinase 5 (Homo sapiens) (UniProt Q8IW41).
T3 sequence (whole entry): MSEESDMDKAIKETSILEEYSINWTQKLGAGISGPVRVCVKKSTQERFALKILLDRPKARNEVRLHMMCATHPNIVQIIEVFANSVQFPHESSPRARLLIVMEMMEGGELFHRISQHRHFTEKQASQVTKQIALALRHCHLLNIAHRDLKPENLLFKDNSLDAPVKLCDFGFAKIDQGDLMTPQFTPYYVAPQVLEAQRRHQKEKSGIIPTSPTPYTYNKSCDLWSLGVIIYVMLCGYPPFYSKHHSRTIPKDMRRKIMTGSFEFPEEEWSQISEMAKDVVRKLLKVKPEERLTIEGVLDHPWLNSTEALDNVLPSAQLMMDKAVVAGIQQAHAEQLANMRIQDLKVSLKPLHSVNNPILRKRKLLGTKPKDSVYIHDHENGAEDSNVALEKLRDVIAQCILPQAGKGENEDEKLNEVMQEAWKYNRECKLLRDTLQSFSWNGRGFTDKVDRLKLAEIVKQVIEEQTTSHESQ
The experiment in a line: Inhibition of PRAK1 at 30 uM by microfluidic mobility shift assay. In outline:
as §1

The target of a further data set is Aurora kinase A (Homo sapiens, UniProt O14965). The experiment in a line: Inhibition of AurA by microfluidic mobility shift assay. In outline:
(§2)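 IC50 determined in the mobility shift format: a fluorescently tagged peptide substrate appropriate to each kinase, ATP at its apparent Km for each protein, and electrophoretic separation of phospho and unphosphorylated peptide. Percent conversion is the ratio of the phosphopeptide peak area to the total peak area. Controls were no inhibitor and no ATP.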

For data set [5], the target named is Tyrosine-protein kinase ABL1 (Homo sapiens, UniProt P00519). The experiment in a line: Inhibition of ABL by microfluidic mobility shift assay. In outline: as §2
A short description of data set [6]: Aqueous solubility of the compound by HPLC analysis. The settings on record: water. Type of data set: physicochemical. In outline:
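Solubility determined by HPLC measurement of the concentration in saturated aqueous solutions of the compounds.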

For data set [7], the target named is T2, Serine/threonine-protein kinase Chk2. The experiment in a line: Inhibition of CHK2 by microfluidic mobility shift assay. The method in brief: as §2
For data set [8], the target named is Proto-oncogene tyrosine-protein kinase Src (Homo sapiens, UniProt P12931). The experiment in a line: Inhibition of SRC by microfluidic mobility shift assay. The method in brief: as §2
For data set [9], the target named is MAP kinase-activated protein kinase 2 (Homo sapiens, UniProt P49137). Nature of the data set: Inhibition of MAPKAPK2 by microfluidic mobility shift assay. In outline: as §2
The nature of data set [10]: Inhibition of PKA by microfluidic mobility shift assay. In outline:
as §2

The target of data set [11] is Tyrosine-protein kinase Fyn (Homo sapiens, UniProt P06241). Nature of the data set: Inhibition of FYN by microfluidic mobility shift assay. The method in brief: as §2
Data set [12] deals with Tyrosine-protein kinase Lyn (Homo sapiens, UniProt P07948). Nature of the data set: Inhibition of LYN by microfluidic mobility shift assay. The method in brief:
as §2

Data set [13] concerns the target Tyrosine-protein kinase Lck (Homo sapiens, UniProt P06239). The experiment in a line: Inhibition of LCK by microfluidic mobility shift assay. In outline:
as §2

Data set [14] has as its target Serine/threonine-protein kinase Chk1 (Homo sapiens, UniProt O14757). Nature of the data set: Inhibition of CHK1 by microfluidic mobility shift assay. The method in brief: as §2
Data set [15] deals with Casein kinase I isoform delta (Homo sapiens, UniProt P48730). Nature of the data set: Inhibition of CK1delta by microfluidic mobility shift assay. In outline:
as §2

T2 sequence (O96017 whole entry): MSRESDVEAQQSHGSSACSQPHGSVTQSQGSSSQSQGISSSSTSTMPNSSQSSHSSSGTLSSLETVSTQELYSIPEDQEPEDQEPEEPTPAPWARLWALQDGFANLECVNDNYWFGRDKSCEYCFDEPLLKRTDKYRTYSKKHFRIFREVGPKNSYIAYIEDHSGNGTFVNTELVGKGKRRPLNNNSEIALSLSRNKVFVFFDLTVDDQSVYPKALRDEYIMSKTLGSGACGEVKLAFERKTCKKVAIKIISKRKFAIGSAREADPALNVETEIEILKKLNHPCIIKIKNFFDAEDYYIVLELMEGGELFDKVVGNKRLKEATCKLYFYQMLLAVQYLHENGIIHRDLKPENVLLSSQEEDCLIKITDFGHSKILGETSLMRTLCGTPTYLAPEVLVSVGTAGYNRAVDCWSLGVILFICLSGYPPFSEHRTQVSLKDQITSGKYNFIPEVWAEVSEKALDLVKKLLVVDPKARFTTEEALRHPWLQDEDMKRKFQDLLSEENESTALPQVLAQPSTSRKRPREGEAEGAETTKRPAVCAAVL
Chain of Ribosomal protein S6 kinase alpha-5 (Homo sapiens) (O75582 whole entry, looked up): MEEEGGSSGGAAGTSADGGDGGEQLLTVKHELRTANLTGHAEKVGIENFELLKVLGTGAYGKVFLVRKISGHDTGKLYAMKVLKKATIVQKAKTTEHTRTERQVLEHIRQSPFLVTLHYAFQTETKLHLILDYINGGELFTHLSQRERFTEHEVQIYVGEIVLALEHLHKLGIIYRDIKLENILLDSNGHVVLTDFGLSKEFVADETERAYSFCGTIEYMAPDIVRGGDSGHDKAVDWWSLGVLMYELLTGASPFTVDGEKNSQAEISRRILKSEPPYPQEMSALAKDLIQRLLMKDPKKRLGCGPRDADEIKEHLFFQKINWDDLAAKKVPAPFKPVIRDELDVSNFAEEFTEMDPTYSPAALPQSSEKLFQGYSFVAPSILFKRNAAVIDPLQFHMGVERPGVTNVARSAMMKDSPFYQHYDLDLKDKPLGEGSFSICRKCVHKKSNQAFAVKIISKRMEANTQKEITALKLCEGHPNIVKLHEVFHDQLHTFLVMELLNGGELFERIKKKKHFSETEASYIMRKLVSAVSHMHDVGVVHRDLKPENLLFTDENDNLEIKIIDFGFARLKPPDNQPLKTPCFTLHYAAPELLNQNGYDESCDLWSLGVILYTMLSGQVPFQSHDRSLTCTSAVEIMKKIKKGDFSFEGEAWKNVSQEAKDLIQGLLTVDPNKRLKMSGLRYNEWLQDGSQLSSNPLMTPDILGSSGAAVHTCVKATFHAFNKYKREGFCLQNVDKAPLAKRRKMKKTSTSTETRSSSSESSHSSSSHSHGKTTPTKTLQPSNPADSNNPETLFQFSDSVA
Chain of Tyrosine-protein kinase ABL1 (P00519 whole entry): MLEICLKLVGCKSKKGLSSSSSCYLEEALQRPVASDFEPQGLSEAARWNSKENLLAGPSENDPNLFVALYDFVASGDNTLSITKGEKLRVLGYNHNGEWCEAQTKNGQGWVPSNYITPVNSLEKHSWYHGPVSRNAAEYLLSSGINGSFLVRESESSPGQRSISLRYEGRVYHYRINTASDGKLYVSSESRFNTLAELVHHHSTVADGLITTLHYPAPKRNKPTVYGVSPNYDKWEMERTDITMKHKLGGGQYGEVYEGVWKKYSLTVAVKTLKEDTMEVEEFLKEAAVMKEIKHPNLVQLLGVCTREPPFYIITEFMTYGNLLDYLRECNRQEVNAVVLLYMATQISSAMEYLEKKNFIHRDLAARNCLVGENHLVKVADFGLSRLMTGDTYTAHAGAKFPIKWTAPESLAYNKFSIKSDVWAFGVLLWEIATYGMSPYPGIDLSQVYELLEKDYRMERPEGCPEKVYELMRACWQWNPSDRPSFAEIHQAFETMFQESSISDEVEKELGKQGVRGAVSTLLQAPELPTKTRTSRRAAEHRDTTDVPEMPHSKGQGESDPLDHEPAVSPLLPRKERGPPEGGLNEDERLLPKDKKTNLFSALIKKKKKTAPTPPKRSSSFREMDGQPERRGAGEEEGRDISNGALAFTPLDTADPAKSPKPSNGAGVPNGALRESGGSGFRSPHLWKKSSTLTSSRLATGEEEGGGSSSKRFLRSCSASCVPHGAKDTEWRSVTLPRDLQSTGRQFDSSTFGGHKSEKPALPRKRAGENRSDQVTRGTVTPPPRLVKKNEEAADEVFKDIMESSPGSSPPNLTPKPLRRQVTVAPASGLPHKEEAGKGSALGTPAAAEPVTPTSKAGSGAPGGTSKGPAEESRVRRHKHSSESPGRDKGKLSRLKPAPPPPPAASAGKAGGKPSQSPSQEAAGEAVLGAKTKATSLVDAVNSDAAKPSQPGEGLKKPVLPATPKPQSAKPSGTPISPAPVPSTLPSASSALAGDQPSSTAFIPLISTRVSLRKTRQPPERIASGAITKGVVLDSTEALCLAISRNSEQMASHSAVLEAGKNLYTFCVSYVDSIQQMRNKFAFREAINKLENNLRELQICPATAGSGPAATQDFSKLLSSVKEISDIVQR
Chain of Aurora kinase A (O14965 whole entry): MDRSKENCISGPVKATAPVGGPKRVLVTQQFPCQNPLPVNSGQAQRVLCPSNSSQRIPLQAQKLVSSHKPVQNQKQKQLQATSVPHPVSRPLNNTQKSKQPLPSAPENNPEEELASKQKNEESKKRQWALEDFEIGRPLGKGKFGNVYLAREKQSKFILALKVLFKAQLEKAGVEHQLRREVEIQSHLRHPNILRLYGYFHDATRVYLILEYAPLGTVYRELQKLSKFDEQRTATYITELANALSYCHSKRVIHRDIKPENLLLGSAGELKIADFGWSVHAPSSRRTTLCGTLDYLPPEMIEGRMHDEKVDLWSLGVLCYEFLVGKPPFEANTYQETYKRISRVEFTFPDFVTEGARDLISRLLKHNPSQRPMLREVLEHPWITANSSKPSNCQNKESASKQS
Chain of Proto-oncogene tyrosine-protein kinase Src (P12931 2-536 limits assumed): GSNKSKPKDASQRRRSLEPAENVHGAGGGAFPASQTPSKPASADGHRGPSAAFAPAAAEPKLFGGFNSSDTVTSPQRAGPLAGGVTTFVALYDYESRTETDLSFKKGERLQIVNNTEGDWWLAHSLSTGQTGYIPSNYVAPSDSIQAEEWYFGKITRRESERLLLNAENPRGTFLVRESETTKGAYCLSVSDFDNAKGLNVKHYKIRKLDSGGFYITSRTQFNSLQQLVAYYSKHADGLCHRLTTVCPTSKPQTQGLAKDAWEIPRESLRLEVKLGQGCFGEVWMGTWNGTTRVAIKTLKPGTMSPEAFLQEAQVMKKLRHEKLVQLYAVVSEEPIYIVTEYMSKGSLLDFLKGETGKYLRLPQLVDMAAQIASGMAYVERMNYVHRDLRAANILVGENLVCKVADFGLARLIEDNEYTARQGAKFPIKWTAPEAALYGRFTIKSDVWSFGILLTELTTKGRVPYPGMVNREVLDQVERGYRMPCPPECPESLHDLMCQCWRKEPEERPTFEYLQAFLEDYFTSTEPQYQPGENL
Chain of Tyrosine-protein kinase Lyn (P07948 whole entry): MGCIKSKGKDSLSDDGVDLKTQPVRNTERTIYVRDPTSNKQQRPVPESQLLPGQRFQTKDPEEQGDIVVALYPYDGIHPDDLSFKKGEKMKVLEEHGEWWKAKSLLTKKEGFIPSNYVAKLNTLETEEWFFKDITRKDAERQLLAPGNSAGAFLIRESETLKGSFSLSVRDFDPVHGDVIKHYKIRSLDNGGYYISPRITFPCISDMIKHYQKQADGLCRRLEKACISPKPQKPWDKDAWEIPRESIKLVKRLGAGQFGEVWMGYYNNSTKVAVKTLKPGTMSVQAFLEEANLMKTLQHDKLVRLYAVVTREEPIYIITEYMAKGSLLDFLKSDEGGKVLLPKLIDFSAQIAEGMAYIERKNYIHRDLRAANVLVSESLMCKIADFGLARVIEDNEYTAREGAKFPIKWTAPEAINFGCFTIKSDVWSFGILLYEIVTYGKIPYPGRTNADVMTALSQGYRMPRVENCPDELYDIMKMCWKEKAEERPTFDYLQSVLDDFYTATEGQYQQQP
Chain of MAP kinase-activated protein kinase 2 (P49137 whole entry): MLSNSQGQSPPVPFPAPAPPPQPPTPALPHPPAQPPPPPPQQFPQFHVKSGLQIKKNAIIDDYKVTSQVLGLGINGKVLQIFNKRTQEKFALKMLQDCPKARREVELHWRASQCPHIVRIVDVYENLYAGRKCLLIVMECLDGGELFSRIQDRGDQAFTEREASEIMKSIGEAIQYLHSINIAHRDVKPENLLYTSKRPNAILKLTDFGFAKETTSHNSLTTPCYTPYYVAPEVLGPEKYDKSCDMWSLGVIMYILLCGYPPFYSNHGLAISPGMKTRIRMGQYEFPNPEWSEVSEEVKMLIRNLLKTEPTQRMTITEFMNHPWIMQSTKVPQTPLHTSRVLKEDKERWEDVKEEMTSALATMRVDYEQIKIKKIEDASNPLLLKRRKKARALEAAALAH
Chain of Tyrosine-protein kinase Lck (P06239 whole entry): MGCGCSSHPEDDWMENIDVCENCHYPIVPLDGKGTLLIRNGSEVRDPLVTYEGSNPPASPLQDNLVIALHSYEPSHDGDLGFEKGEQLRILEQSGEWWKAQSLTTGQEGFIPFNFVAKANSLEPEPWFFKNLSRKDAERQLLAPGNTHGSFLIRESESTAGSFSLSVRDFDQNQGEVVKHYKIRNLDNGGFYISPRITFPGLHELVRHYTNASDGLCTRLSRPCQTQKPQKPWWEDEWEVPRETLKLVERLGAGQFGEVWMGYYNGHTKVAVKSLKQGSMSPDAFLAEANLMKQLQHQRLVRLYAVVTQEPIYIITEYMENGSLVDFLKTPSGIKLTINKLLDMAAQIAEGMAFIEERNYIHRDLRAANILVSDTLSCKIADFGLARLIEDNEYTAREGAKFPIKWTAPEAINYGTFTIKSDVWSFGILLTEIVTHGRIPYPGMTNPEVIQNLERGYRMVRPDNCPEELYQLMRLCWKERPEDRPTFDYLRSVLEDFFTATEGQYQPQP

Take `Nc1c2c(=O)[nH]c(-c3ccccn3)cc2nn1-c1ccccc1`: the inhibition was 3% in data set [1], 3% in [2], 4% in data set [3] and 2% in data set [4]. In the data set on MCF7, this compound displayed a 50% growth inhibitory concentration (GI50) of 0.21 µM.

Consider `CN1CCN(c2ccc(-c3cc4c(c(N)nn4C)c(=O)[nH]3)cc2)CC1`, for which the IC50 at Aurora kinase A amounted to 33 µM; in [5], 7.8 µM; in data set [7], 34 µM; in data set [8], 7.7 µM; in data set [9] it was 35 µM; in data set [10] it was 5.2 µM. Further, the IC50 stood at 17 µM in [11]; 14 µM in data set [12]; 18 µM in data set [13]; 24 µM in data set [14]; 39 µM in [15]. For the same compound, the inhibition stood at 7% in data set [1], 53% in data set [2], 29% in [3] and 26% in data set [4]. For the same compound, in [6], the solubility is 55 µg/mL (≈ 163 µM).
